# Laboratory results: ChEMBL document CHEMBL1139294, “11-Phenyl-[b,e]-dibenzazepine compounds: novel antitumor agents” (Bioorg Med Chem Lett, 2009)
# Key:
# U-118-MG = experiment: Antiproliferative activity against human U118MG cells by SRB assay; type: functional, cell-based
# HeLa = experiment: Antiproliferative activity against human HeLa cells by SRB assay; type: functional, cell-based
# MDA-MB-231 = experiment: Antiproliferative activity against human MDA-MB-231 cells by SRB assay; type: functional, cell-based
# HepG2 = experiment: Antiproliferative activity against human HepG2 cells by SRB assay; type: functional, cell-based
# A549 = experiment: Antiproliferative activity against human A549 cells by SRB assay; type: functional, cell-based
# HT-29 [1] = experiment: Antiproliferative activity against human HT-29 cells by SRB assay; type: functional, cell-based
# [2] = Antiproliferative activity against human HTB-174 cells by SRB assay; type: functional, cell-based
# MCF7 = experiment: Antiproliferative activity against human MCF7 cells by SRB assay; type: functional, cell-based
# [3] = Antiproliferative activity against human MMRU cells by SRB assay; type: functional, cell-based
# NCI-H460 = experiment: Cell cycle arrest in human H460 cells assessed as DNA content at G0-G1 phase at 50 uM after 16 hrs by flow cytometry; type: functional
# Summary of the method: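 H-460 NSCLC cells serum-starved 72 h, then exposed to 50 µM for 16 h, with DMSO vehicle control. Harvested cells were washed in cold PBS and fixed in 70% ethanol at 4 °C for at least 4 h. They were treated with 3 mg/ml RNase plus 50 µg/ml propidium iodide for 30 min at 37 °C. Flow cytometry gave percent cells in G0–G1, S and G2–M.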
# HT-29 [4] = experiment: Cell cycle arrest in human HT-29 cells assessed as DNA content at G0-G1 phase at 25 uM after 16 hrs by flow cytometry; type: functional
# Summary of the method: (§1)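 HT-29 colon carcinoma cells were grown in complete medium and treated at 25 or 50 µM for 16 h, with 0.1% DMSO as vehicle. Cells were washed in cold PBS and fixed in 70% ethanol (4 °C, ≥4 h). Staining used 3 mg/ml ribonuclease and 50 µg/ml propidium iodide for 30 min at 37 °C. Phase distribution was measured by flow cytometry.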
# HT-29 [5] = experiment: Cell cycle arrest in human HT-29 cells assessed as DNA content at S phase at 25 uM after 16 hrs by flow cytometry; type: functional; summary of the method: as §1
# HT-29 [6] = experiment: Cell cycle arrest in human HT-29 cells assessed as DNA content at S phase at 50 uM by flow cytometry; type: functional; summary of the method: as §1
# HT-29 [7] = experiment: Cell cycle arrest in human HT-29 cells assessed as DNA content at G2-M phase at 50 uM by flow cytometry; type: functional; summary of the method: as §1
# HT-29 [8] = experiment: Cell cycle arrest in human HT-29 cells assessed as DNA content at G0-G1 phase at 50 uM by flow cytometry; type: functional; summary of the method: as §1
# HT-29 [9] = experiment: Cell cycle arrest in human HT-29 cells assessed as DNA content at G2-M phase at 25 uM after 16 hrs by flow cytometry; type: functional; summary of the method: as §1
Compound,IC50 (HeLa) [nM],IC50 (MDA-MB-231) [nM],IC50 (HepG2) [nM],"IC50 (A549; Homo sapiens, A549) [nM]","IC50 (HT-29 [1]; Homo sapiens, HT-29) [nM]",IC50 (MCF7) [nM],IC50 (U-118-MG) [nM],IC50 [2] [nM],"IC50 ([3]; Homo sapiens, MMRU) [nM]",also measured
COc1ccc2c(c1)CN(C(=O)c1ccc([N+](=O)[O-])cc1)c1ccc(Cl)cc1C2c1ccccc1Cl (centres undefined),500,900,900,1500,600,1300,800,500,500,–
CN(C)c1ccc(C(=O)N2Cc3ccccc3C(c3ccccc3)c3ccccc32)cc1 (centres undefined),900,1700,1000,2100,1000,1700,2600,–,–,–
O=C(c1ccc([N+](=O)[O-])cc1)N1Cc2ccccc2C(c2ccccc2)c2ccccc21 (centres undefined),600,–,900,–,700,–,900,700,500,–
O=C(Nc1ccc([N+](=O)[O-])cc1)N1Cc2ccccc2C(c2ccccc2Cl)c2ccccc21 (centres undefined),–,–,4500,> 5000,4800,2400,–,4000,3100,–
COC(=O)N1Cc2ccccc2C(c2ccccc2)c2ccccc21 (centres undefined),–,–,–,> 10000,> 10000,–,–,–,10000,–
CC(C)(C)Oc1cccc(C(=O)N2Cc3ccccc3C(c3ccccc3Cl)c3ccccc32)c1 (centres undefined),1400,1500,1200,3700,1700,3400,2500,–,–,–
Clc1ccccc1C1c2ccccc2CNc2ccccc21 (centres undefined),1100,1300,900,5400,1200,2700,1400,–,–,–
COc1ccc2c(c1)C(c1ccccc1Cl)c1cc(Cl)ccc1N(C(=O)c1ccc([N+](=O)[O-])cc1)C2 (centres undefined),200,400,400,600,200,700,400,200,200,–
CC(C)(C)Oc1cccc(C(=O)N2Cc3ccccc3C(c3ccccc3)c3ccccc32)c1 (centres undefined),–,–,2600,> 5000,1700,4500,–,3600,2500,–
C[N+](C)(C)c1ccc(C(=O)N2Cc3ccccc3C(c3ccccc3)c3ccccc32)cc1 (centres undefined),400,1300,1000,2000,1100,1700,1800,–,–,–
"O=C(c1ccc([N+](=O)[O-])cc1)N1Cc2ccccc2C(c2ccccc2Cl)c2ccccc21 (single isomer, unassigned; 9a)",–,–,–,–,–,–,–,–,–,Activity (NCI-H460): 71.06%
"O=C(c1ccc([N+](=O)[O-])cc1)N1Cc2ccccc2C(c2ccccc2Cl)c2ccccc21 (single isomer, unassigned; 9b)",–,–,–,–,–,–,–,–,–,Activity (NCI-H460): 74.96%
O=C(c1ccc([N+](=O)[O-])cc1)N1Cc2ccccc2C(c2ccccc2Cl)c2ccccc21 (stereo in doubt; 9),300,500,300,800,300,600,500,100,200,Activity (HT-29 [4]): 63.68%; Activity (HT-29 [5]): 25.79%; Activity (HT-29 [6]): 18.08%; Activity (HT-29 [7]): 12.69%; Activity (HT-29 [8]): 69.22%; Activity (HT-29 [9]): 10.53%; Activity (NCI-H460): 73.95%
O=C(c1ccccc1)N1Cc2ccccc2C(c2ccccc2)c2ccccc21 (stereo in doubt; 13),–,–,–,> 10000,–,–,–,–,–,IC50 (HT-29 [1]; ht-29): > 10000 nM; IC50 ([3]; mmru): > 10000 nM

# The next lines start with results.
IC50 (HeLa) [nM],IC50 (MDA-MB-231) [nM],IC50 (HepG2) [nM],"IC50 (A549; Homo sapiens, A549) [nM]","IC50 (HT-29 [1]; Homo sapiens, HT-29) [nM]",IC50 (MCF7) [nM],Compound,IC50 (U-118-MG) [nM],IC50 [2] [nM],"IC50 ([3]; Homo sapiens, MMRU) [nM]",also measured
> 5000,> 5000,4500,> 5000,> 5000,4300,Clc1ccccc1C1c2ccccc2CN(Cc2ccccc2)c2ccccc21 (centres undefined),–,–,–,–
–,–,–,11400,9700,1700,CN1Cc2ccccc2C(c2ccccc2Cl)c2ccccc21 (centres undefined),–,–,4600,–
500,1200,1500,3700,1700,1100,Nc1ccc(C(=O)N2Cc3ccccc3C(c3ccccc3Cl)c3ccccc32)cc1 (centres undefined),1600,–,–,–
–,–,3600,–,5000,4200,O=C(Oc1ccccc1)N1Cc2ccccc2C(c2ccccc2Cl)c2ccccc21 (centres undefined),–,–,–,–
200,–,400,1100,400,500,COc1ccc(C(=O)N2Cc3ccccc3C(c3ccccc3Cl)c3ccccc32)cc1 (centres undefined),400,300,200,–
900,1200,800,2500,600,1500,O=C(c1ccccc1)N1Cc2ccccc2C(c2ccccc2Cl)c2ccccc21 (centres undefined),1300,–,–,–
–,–,3400,–,–,4200,O=C(c1ccccc1)N1Cc2ccccc2C(c2ccccc2)c2ccccc21 (stereo in doubt; 17),–,2600,–,IC50 (A549; a549): > 5000 nM; IC50 (HT-29 [1]; ht-29): 2600 nM; IC50 ([3]; mmru): 2700 nM
